In ChEMBL document CHEMBL4602702, “Red-Emitting Dibenzodiazepinone Derivatives as Fluorescent Dualsteric Probes for the Muscarinic Acetylcholine M2 Receptor” (J Med Chem, 2020):
Active and inactive are the calls of the source. No cut-off for these calls is given here.

What was measured:
[1] = biological target: T1, Muscarinic acetylcholine receptor M2 (Homo sapiens, UniProt P08172); assay: (§1) Antagonist activity at human muscarinic M2 receptor expressed in HEK293 cells co-expressing HA-Galphaq/i5 assessed as inhibition of carbachol-induced IP1 accumulation at 37 degree C pre-incubated for 30 mins followed by carbachol addition and measured after 60 mins by HTRF assay; type: functional, cell-based
T1 sequence (P08172 whole entry): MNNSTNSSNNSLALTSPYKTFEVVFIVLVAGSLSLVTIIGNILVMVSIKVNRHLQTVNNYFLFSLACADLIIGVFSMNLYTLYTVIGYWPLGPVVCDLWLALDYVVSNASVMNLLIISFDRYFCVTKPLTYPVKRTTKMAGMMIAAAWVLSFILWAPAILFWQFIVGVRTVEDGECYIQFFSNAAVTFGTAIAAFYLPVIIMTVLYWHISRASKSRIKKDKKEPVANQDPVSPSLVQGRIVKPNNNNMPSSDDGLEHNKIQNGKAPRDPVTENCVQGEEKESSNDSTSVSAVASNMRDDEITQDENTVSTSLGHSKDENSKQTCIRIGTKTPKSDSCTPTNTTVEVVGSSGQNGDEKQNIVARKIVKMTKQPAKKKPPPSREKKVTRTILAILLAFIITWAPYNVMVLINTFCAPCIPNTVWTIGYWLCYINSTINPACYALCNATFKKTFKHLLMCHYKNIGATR

[2] = biological target: T1, Muscarinic acetylcholine receptor M2; assay: Displacement of [3H]-NMS from human muscarinic M2 receptor stably expressed in CHO-K9 cells by radioligand competitive binding assay; type: cell-based
How it was run: (§2)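 Equilibrium competition binding at live CHO-hMxR cells with [3H]NMS at M1 0.2, M2 0.2, M3 0.2, M4 0.1, M5 0.3 nM. […] Four-parameter logistic fit converted to pKi; at least three experiments in triplicate (some two).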

[3] = biological target: Muscarinic acetylcholine receptor M3 (Homo sapiens, UniProt P20309); assay: Displacement of [3H]-NMS from human muscarinic M3 receptor stably expressed in CHO-K9 cells by radioligand competitive binding assay; type: cell-based; how it was run: as §2
[4] = biological target: T2, Muscarinic acetylcholine receptor M4 (Homo sapiens, UniProt P08173); assay: Displacement of [3H]-NMS from human muscarinic M4 receptor stably expressed in CHO-K9 cells by radioligand competitive binding assay; type: cell-based; how it was run: as §2
T2 sequence (P08173 whole entry): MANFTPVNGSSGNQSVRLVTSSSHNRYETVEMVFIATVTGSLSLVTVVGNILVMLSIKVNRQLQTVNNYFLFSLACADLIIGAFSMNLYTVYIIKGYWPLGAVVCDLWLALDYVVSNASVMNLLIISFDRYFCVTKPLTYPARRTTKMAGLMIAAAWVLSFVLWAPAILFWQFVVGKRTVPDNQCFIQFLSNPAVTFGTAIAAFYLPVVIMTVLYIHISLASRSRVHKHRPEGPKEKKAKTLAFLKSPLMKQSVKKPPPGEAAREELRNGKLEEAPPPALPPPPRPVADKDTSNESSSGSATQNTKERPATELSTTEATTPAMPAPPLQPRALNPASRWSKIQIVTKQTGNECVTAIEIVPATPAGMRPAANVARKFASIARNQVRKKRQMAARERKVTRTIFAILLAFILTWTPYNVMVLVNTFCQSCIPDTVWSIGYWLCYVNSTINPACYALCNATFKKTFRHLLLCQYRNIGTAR

[5] = biological target: T1, Muscarinic acetylcholine receptor M2; assay: as §1, with “22” for “37”, “180” for “30”, “further incubated at 37 degree C for 90” for “measured after 60”; type: functional, cell-based
How it was run: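 HEK-hM2-Gαqi5-HA cells (transient transfection) preincubated with antagonist at 22 °C for 180 min, then carbachol 0.3 μM (≈EC80) added and incubation continued at 37 °C for 90 min. Readout is inhibition of IP1 accumulation as pIC50, mean ± SEM of n independent experiments, each in duplicate.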

[6] = biological target: T1, Muscarinic acetylcholine receptor M2; assay: Binding affinity to human muscarinic M2 receptor expressed in […] cells incubated in dark at 22 degree C for 2 hrs by FACSCalibur flow cytometric saturation binding study; type: cell-based
[7] = biological target: T1, Muscarinic acetylcholine receptor M2; assay: Binding affinity to human muscarinic M2 receptor expressed in CHO-K9 cells incubated in dark measured after 60 mins by Hoechst H33342 dye based confocal plate reader assay; type: cell-based
How it was run: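 Live CHO-hMxR cells (M1 or M2) incubated with fluorescent ligand at 22 °C in the dark for 1 h, washed, then imaged at once by high-content confocal plate reader.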

[8] = biological target: T3, Muscarinic acetylcholine receptor M2 (Homo sapiens) (UniProt P08172); assay: Binding affinity to human muscarinic M2 receptor expressed in […] cells assessed as unspecific binding at Kd incubated in dark at 22 degree C for 2 hrs in presence of atropine by FACSCalibur flow cytometric saturation binding study relative to control; type: cell-based
T3 sequence (whole entry): T1 sequence (P08172 whole entry)

[9] = biological target: T3, Muscarinic acetylcholine receptor M2 (Homo sapiens); assay: Binding affinity to human muscarinic M2 receptor expressed in CHO-K9 cells assessed as observed association rate constant at 22 +/- 1 degree C incubated under shaking condition in dark for 1 to 300 mins by flow cytometric saturation binding study; type: cell-based
[10] = biological target: T3, Muscarinic acetylcholine receptor M2 (Homo sapiens); assay: Competitive binding affinity to human muscarinic M2 receptor expressed in CHO-K9 cells assessed as rightward shift of saturation isotherm resulting in Schild regression in presence of increasing concentration of W84 by Schild-like analysis; type: cell-based
How it was run: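 High-content imaging saturation binding of fluorescent ligand at intact CHO-hM2R cells in the presence of increasing concentrations of the allosteric modulator W84. Rightward shifts (ΔpKd) plotted as log(r−1) vs log[modulator], with r = 10^ΔpKd. Three independent experiments in triplicate.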

[11] = Chemical stability of compound in PBS buffer assessed as retention time at pH 7.4 and 22 degree C measured up to 48 hrs by RP-HPLC analysis; type: physicochemical; conditions: pH 7.4, 48 h
How it was run: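 Fluorescent ligand stability checked in PBS pH 7.4 over 48 h by RP-HPLC on a C18 column with an aqueous TFA/acetonitrile gradient, oven at 25 °C, detection at 220 nm.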

[12] = biological target: T3, Muscarinic acetylcholine receptor M2 (Homo sapiens); assay: Binding affinity to human muscarinic M2 receptor expressed in CHO-K9 cells assessed as increase in intracellular fluorescence intensity at 30 nM incubated for 45 mins by confocal microscopy

Chain of Muscarinic acetylcholine receptor M3 (P20309 whole entry): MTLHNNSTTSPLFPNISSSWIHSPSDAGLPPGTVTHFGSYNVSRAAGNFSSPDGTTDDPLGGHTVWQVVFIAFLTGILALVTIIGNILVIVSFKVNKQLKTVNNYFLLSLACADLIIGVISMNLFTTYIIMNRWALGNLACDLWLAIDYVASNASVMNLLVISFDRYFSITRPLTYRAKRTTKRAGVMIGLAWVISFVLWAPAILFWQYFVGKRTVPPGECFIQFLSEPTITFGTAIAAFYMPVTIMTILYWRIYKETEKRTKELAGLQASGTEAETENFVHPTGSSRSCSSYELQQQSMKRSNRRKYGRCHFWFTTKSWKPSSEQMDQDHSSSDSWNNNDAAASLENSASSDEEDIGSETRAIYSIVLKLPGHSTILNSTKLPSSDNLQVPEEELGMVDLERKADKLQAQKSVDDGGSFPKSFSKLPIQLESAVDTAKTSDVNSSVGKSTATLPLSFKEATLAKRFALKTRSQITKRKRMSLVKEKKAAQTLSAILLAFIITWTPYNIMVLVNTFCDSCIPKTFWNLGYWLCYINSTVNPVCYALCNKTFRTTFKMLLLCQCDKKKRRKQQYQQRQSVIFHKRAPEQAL

Row | IC50 [1] [nM] | Ki [2] [nM] | Ki [3] [nM] | Ki [4] [nM] | IC50 [5] [nM] | Kd ([6]; read-out: Kd) [nM] | Kd ([6]; read-out: pKd (converted)) [nM] | Kd ([7]; read-out: Kd) [nM] | Kd ([7]; read-out: pKd (converted)) [nM] | Activity [8] [%] | K [9] [min⁻¹] | Activity [10] | Retention_time [11] [min] | Activity [12] | Compound
1 | 224 | 0.525 | 81.3 | 2.14 | 38.9 | 0.8 | 0.891 | 5.3 | 4.68 | 10 | 0.014 | Active | 18.2 | Active | CC1(C)C(/C=C/C=C/C=C2/N(CCCCCC(=O)NCCN3CCN(CCCCC4CCN(CC(=O)N5c6ccccc6NC(=O)c6ccccc65)CC4)CC3)c3ccc(S(=O)(=O)O)cc3C2(C)C)=[N+](CCCCS(=O)(=O)[O-])c2ccccc21.O=C(O)C(F)(F)F.O=C(O)C(F)(F)F
2 | 355 | 0.794 | 155 | 4.47 | 57.5 | 4.1 | 4.47 | 12.6 | 11.5 | 10 | 0.026 | Active | 10.3 | Active | CC1(C)C(/C=C/C=C/C=C2/N(CCCCCC(=O)NCCNC(=O)CCc3cn(CCCCC4CCN(CC(=O)N5c6ccccc6NC(=O)c6ccccc65)CC4)cn3)c3ccc(S(=O)(=O)O)cc3C2(C)C)=[N+](CCCCS(=O)(=O)[O-])c2ccccc21.O=C(O)C(F)(F)F
3 | 24 | 0.631 | 75.9 | 2.88 | 17.4 | 3.2 | 3.09 | 2.9 | 5.62 | < 5 | 0.024 | Active | 10.4 | Active | CC1(C)C(/C=C/C=C/C=C2/N(CCCCCC(=O)NCc3cc(C(=O)NCCNC(=O)CCc4cn(CCCCC5CCN(CC(=O)N6c7ccccc7NC(=O)c7ccccc76)CC5)cn4)cc(C(=O)NCCNC(=O)CCc4cn(CCCCC5CCN(CC(=O)N6c7ccccc7NC(=O)c7ccccc76)CC5)cn4)c3)c3ccc(S(=O)(=O)O)cc3C2(C)C)=[N+](CCCCS(=O)(=O)[O-])c2ccccc21.O=C(O)C(F)(F)F.O=C(O)C(F)(F)F.O=C(O)C(F)(F)F
